Compound activity as filed in PubChem BioAssay.
Hck-Nef inh: inhibitors of Nef-activated human Hck kinase, primary screen, biochemical, Z-Lyte FRET, 384-well, Hck-YEEI; Recombinant Hck-YEEI plus Nef, Z-Lyte FRET kinase assay; inhibition, % at 20 µM; 220,000 tested, 0.68% active; AID 463187, 2010;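 active means Hck-Nef kinase inhibition above about 50%, limit read from the data; inactive means inhibition below that limit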
RanGTP-Impb inh: inhibitors of RanGTP-importin-beta interaction, primary screen, biochemical, FRET, CFP-Ran, YFP-importin-beta, homogeneous; cell-free CFP-Ran/YFP-importin-beta FRET ratio; inhibition, % (test concentration not listed); 300,000 tested, 1.1% active;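 active means more than half of the replicate wells show a fall in the fluorescence ratio signal beyond about 16%, limit read from the data, passing the limit was not always enough; inconclusive means exactly half of the replicate wells pass the set limit; inactive means fewer than half of replicates pass the limit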
Runt-CBFb FRET: inhibitors of RUNX1 Runt–CBFb binding, primary screen, biochemical, FRET, Cerulean-Runt, Venus-CBFb, uHTS | inhibition, % at 20 µM | 220,000 tested, 0.46% active | Runt-related transcription factor 1 (Homo sapiens) + Core-binding factor subunit beta … | Cerulean-Runt/Venus-CBFb FRET ratio 530/480, 1 h;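 active means inhibition over about 50% at 20 µM in the single-dose screen, limit read from the data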
Target sequence (Q01196 whole entry, looked up): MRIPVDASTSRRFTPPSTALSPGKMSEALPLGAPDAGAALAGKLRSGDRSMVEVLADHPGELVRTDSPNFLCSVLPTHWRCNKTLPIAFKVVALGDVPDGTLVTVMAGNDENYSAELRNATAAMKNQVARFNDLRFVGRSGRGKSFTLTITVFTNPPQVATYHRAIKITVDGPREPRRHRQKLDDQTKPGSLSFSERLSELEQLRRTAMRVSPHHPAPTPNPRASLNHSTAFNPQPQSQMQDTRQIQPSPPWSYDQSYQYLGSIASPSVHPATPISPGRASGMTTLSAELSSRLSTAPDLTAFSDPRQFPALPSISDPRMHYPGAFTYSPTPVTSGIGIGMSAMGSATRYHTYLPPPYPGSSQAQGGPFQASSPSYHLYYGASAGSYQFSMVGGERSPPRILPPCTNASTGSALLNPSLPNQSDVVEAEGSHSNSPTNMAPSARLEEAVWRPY
Target sequence (Q13951 whole entry, looked up): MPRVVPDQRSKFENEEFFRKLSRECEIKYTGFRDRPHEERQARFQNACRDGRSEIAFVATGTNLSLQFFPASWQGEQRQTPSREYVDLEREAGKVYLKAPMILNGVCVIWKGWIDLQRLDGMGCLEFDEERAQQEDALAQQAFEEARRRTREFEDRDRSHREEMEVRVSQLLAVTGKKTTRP
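test system = Cerulean-tagged RUNX1 Runt domain (FRET donor) fusion protein | reagent = Venus-CBFb binding partner, 100 nM | incubation = protein complex preformed 1 h, compound exposure 1 h, room temperature, dark | detection = FRET fluorescence | read-out basis = loss of energy transfer signal | controls = 5 µM unlabeled CBFb as full-inhibition high control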
Runt-SMMHC FRET: inhibitors of RUNX1 Runt–CBFb-SMMHC binding, primary screen, biochemical, FRET, Cerulean-Runt, Venus-CBFb-SMMHC, uHTS. Cerulean-Runt/Venus-CBFb-SMMHC FRET ratio 530/480, 1 h. Runt-related transcription factor 1 (Homo sapiens) + Core-binding factor subunit beta …. inhibition, % at 20 µM. 220,000 tested, 0.74% active;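 active means mean inhibition across duplicate retests at 20 µM reaching about 50%, limit read from the data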;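 further: inhibitors lower the FRET ratio by blocking Runt binding to CBFb-SMMHC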
Tb hexokinase: Trypanosoma brucei hexokinase 1 inhibitors, primary screen, biochemical, G6PDH-coupled NADH absorbance, MLSCN library. hexokinase 1 [Trypanosoma brucei]. recombinant TbHK1, G6PDH-coupled NADH A340. inhibition, % at 10 µM. 220,000 tested, 0.11% active;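 active means inhibition of 50% or more in the single-dose primary screen; inactive means inhibition below 50%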
Numbers stand for hits; – = inactive; ? = inconclusive; · = no result given. Sampled rows, rich in hits. Any-hit rate of the full collection: about 1.9%.

SMILES	Hck-Nef inh	RanGTP-Impb inh	Runt-CBFb FRET	Runt-SMMHC FRET	Tb hexokinase
CCc1nn(CC(=O)N2CC(C)CC(C)C2)c(=O)c2cccn12 (centres undefined)	·	–	·	·	·
CCCCNC(=O)/C=C1\Sc2ccccc2NC1=O	–	31.8	–	–	–
COc1ccc(Cc2nnc(SC(C)C(=O)Nc3ccc(F)cc3Cl)o2)cc1 (centres undefined)	·	–	·	·	·
Nc1c(C(=O)NCCN2CCOCC2)c2nc3ccccc3nc2n1-c1ccc2c(c1)OCO2	–	–	–	–	–
CCCCc1nc(SCC(=O)N2CCOCC2)c2c(=O)n(C)c(=O)n(C)c2n1	·	–	·	·	·
Cc1cccc(C(C)C)c1NC(=O)CN1C(=O)NC2(CCc3ccccc32)C1=O (centres undefined)	·	–	·	·	·
O=C(/C=C/c1cccc([N+](=O)[O-])c1)N1CCN(Cc2ccc3c(c2)OCO3)CC1	–	–	–	–	–
Cc1ccc(C)c(NC(=O)CN(C)C(=O)c2ccc3[nH]c4c(c3c2)CC(C)CC4)c1 (centres undefined)	·	26	·	·	·
COC(=O)c1ccccc1NS(=O)(=O)c1c(C)noc1C	·	–	·	·	·
CC(=O)COc1ccc2c(c1C)O/C(=C\c1ccco1)C2=O	·	18.3	·	·	·
COC(=O)/C=c1/s/c(=C(\C#N)C(=O)NCc2ccco2)n(-c2ccccc2)c1=O	–	–	–	–	–
Cn1c2ccccc2c(=O)c2ccc(C#CC3(O)CCCCC3)cc21	·	165	·	·	·
N#Cc1cc2c(=O)n3ccccc3nc2n(CCN2CCOCC2)c1=O	·	·	103	143	·
CCN1CCN(Cc2c(O)ccc3c2O/C(=C\c2ccc(C)cc2)C3=O)CC1	–	21.5	–	92.5	–
CCOC(=O)c1cccc(NC(=O)CSc2nnc(C)n2CC2CCCO2)c1 (centres undefined)	·	–	·	·	·
CCN(CC(=O)NCc1ccc(F)cc1)CC(=O)Nc1ccc(S(=O)(=O)N2CCCC2)cc1	–	17	–	–	–
Cc1ccc(C(=O)NNC(=O)CSc2nnc(C(C)C)n2C)cc1	·	–	·	·	·
Cc1ccc(NC(=O)CN2C(=O)S/C(=C\c3ccc(-c4cccc(C(=O)O)c4C)o3)C2=O)cc1	–	42	–	–	–
COc1ccc(C2CC(c3ccccc3)=NN2C(=O)CCC(=O)O)cc1 (centres undefined)	·	–	·	·	·
CCOC(=O)CN=C/C(C(C)=O)=C(/C)O	–	63	–	–	–
Nc1cccc2c(=O)c3ccccc3[nH]c12	·	63.7	·	·	·
O=c1[nH]c2ccccc2n1Cc1ccccc1	–	–	–	–	–
CCN(CC)CCN1C(=O)C(O)=C(C(=O)c2cccs2)C1c1ccccn1 (centres undefined)	–	68	–	–	–
COc1cccc(NC(=O)CN2C(=O)COc3ccc(S(=O)(=O)N4CCC(C)CC4)cc32)c1	·	–	·	·	·
O=C(Nc1nc2c(s1)CN(Cc1ccccc1)CC2)C1CCC1	–	–	–	129.9	–
SMILES	Hck-Nef inh	RanGTP-Impb inh	Runt-CBFb FRET	Runt-SMMHC FRET	Tb hexokinase
CCOCCCNC(=S)N1CCCN(c2nc3cc(C)cc(C)c3cc2C#N)CC1	–	–	–	–	–
COC(=O)c1c(NC(=O)C(C)C)sc2c1CCN(Cc1ccccc1)C2	·	54	·	·	·
CCc1cc2c(CN3CCN(Cc4ccccc4)CC3)cc(=O)oc2cc1O	·	88	·	·	·
Cc1cccn2c(=O)c3cc(C(=O)NC4CCCC4)c(=N)n(CCc4ccccc4)c3nc12	·	179	·	·	·
Cc1cccc(Cc2nnc(CCC(=O)NCc3ccncc3C)o2)c1	–	–	–	–	–
N#CCCN(C(=O)Nc1ccccc1)c1ccccc1	–	–	–	–	–
COC(=O)[C@]1(Cc2ccccc2)N[C@H](c2ccc(-c3cccc(Cl)c3)cc2)[C@@H]2C(=O)N(C)C(=O)[C@@H]21	·	–	·	·	·
CCCNc1nc2nc3ccccn3c(=O)c2cc1C(=O)NCCN1CCOCC1	·	131	·	·	·
O=C(CSC1CS(=O)(=O)c2cc([N+](=O)[O-])ccc21)NNC(=O)c1ccccc1 (centres undefined)	–	18.4	–	–	–
O/N=C/c1cn(-c2ccccc2)nn1	–	–	–	–	–
COc1ccc(Cn2c(O)c(/C=N/NC(=O)c3cccnc3)c3ccccc3c2=O)cc1	–	–	–	86	–
COC(=O)C1=CN(Cc2cccs2)C=C(C(=O)OC)C1c1cccc(Cl)c1	59	–	–	85	–
COC(=O)/C(C#N)=C/c1c(N2CCN(c3ccccc3)CC2)nc2ccccn2c1=O	·	–	·	·	·
O=C(O)c1cc(-c2ccc(/C=N/Nc3ccc(Cl)cc3)o2)ccc1Cl	–	–	–	81.5	–
CC(Oc1ccccc1)C(=O)N1CCN=C1SCc1ccc(F)cc1 (centres undefined)	–	–	–	–	–
COc1ccc(N2CC(C)Cn3c2nc2c3c(=O)n(CCc3ccccc3)c(=O)n2C)cc1 (centres undefined)	·	41	–	–	·
Nc1cccc2c1C(=O)N(C(=O)/C=C/c1ccc(F)cc1)C2=O	–	–	–	86	–
Cn1c(SCc2ccccc2F)nnc1-c1cnccn1	–	–	–	–	–
CCOC(=O)c1c(NC(=O)CSc2nnc(-c3c[nH]c4ccccc34)n2CCOC)sc2c1CCCC2	–	–	–	–	–
COc1ccc(-c2noc3c2-c2nc(-c4cccc(C)c4)sc2CC3)cc1	·	–	·	·	·
CC(=O)Nc1ccc(S(=O)(=O)c2c(N)n(CCN3CCOCC3)c3nc4ccccc4nc23)cc1	–	–	–	–	–
CCCn1c(=NC(C)=O)c(C#N)cc2c(=O)n3cccc(C)c3nc21	56.5	·	·	·	–
Cc1c(O)ccc2c(CN(C)Cc3ccccc3)cc(=O)oc12	–	23	–	81	–
COc1ccc(CCNC(=O)c2cc3c(=O)n4ccccc4nc3n(CCN3CCOCC3)c2=N)cc1	·	25	·	·	·
Cn1c(=O)c(C(=O)COC(=O)c2cc(C3CC3)nc3ccccc23)c(N)n(Cc2ccccc2)c1=O	–	·	–	–	–
SMILES	Hck-Nef inh	RanGTP-Impb inh	Runt-CBFb FRET	Runt-SMMHC FRET	Tb hexokinase
CCOC(=O)C1CCN(C(=O)c2ccc3nc(-c4ccc(OC)cc4)c(-c4ccc(OC)cc4)nc3c2)CC1	·	24	·	·	·
COC(=O)C1(Cc2ccccc2)NC(c2ccc(F)cc2)C2C(=O)N(C)C(=O)C21 (centres undefined)	–	–	–	–	–
CCN(CC)C(=O)COc1ccc2oc(-c3ccco3)cc(=O)c2c1	–	–	–	–	–
CC(C)S(=O)(=O)C/C(N)=N/OC(=O)c1cc(Cl)cc(Cl)c1	–	–	–	–	–
COc1ccccc1N(CC(=O)N/N=C/c1c(O)ccc2ccccc12)S(C)(=O)=O	–	–	–	52.6	–
CCc1nn(-c2ccccc2)c2c1-c1cc(OC)c(OC)cc1C1(N2)C(=O)Nc2ccccc21 (centres undefined)	–	31	–	–	–
O=S(=O)([N-]c1nc2ccccc2nc1-[n+]1ccccc1)c1ccccc1	–	–	–	–	–
